# High-throughput results deposited in PubChem by several laboratories.
# CASP6 VEID inh = human caspase-6 inhibitors, primary screen, biochemical, VEID-R110 fluorescence, single point, set 2. actives 0.53% (n = 350,000). purified caspase-6, Z-VEID-R110 cleavage fluorescence. inhibition, % at 12.5 µM;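 active = mean inhibition across replicates at least about 35%, with every replicate also reaching that limit, limit read from the data; inconclusive = only one of the two criteria met; inactive = neither criterion met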;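 note: 0% = median of neutral control wells and 100% = no fluorescence left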
# Target sequence (P55212 24-179 limits assumed): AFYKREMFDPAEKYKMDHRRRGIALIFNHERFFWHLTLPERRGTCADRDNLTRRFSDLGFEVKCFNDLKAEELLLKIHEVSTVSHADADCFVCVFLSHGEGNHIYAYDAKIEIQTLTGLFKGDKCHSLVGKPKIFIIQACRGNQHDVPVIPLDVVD
# Target sequence (P55212 194-293 limits assumed): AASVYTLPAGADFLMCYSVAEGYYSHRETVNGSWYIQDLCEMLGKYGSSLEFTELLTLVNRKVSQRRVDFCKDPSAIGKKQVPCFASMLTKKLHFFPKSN
# Vif imaging = HIV Vif self-association inhibitors, primary screen, imaging, HEK293T, single point. HEK293T cells, Vif self-association by quenched fluorescence, 24 h. inhibition, % at 7.49 µM. actives 0.35% (n = 340,000). AID 602346, 2012; in the data active = inhibition above about 50%, passing the limit was not always enough; inconclusive = no clear call, values can overlap the other calls; inactive = below about 31%
# Myeloid diff 2 = induction of myeloid progenitor differentiation, primary screen, cell-based, flow cytometry, MLPCN library | ER-HoxA9 myeloid progenitors, lysozyme-GFP differentiation | calls only at 10 µM | actives 1% (n = 360,000) | AID 624256, 2012;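 active = normalized GFP-positive differentiation at or above the plate's own cutoff, the solvent-only control mean plus 3 SD; inconclusive = no clear call, values can overlap the other calls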;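 note: cells exposed to compound for four days before flow analysis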
# T cell HTS = modulators of CD8 T cell-vesicle binding, primary screen, mouse 2C CD8+ T cells, flow cytometry | actives 0.068% (n = 330,000) | 2C CD8+ T cell-vesicle binding; stronger effect = lower value | response (vesicle binding), % at 7 µM | AID 2052, 2009;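 active = response, share of CD8 T cells binding vesicles, and their 90th percentile fluorescence all below set limits, cut at about 80% in these data, passing the limit was not always enough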;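 note: values below 100% mean blocked vesicle binding to the CD8+ T cells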
#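 System: murine 2C transgenic CD8+ T lymphocytes; also added: QL9-loaded Drosophila micro-vesicles; times: binding 1.5 h at 37 °C; measured by: flow cytometry, PE anti-B7-1 (FL2) versus Alexa647 anti-CD8 (FL8), PFA-fixed; control set: Peptide-free naked vesicles (low) and QL9 vesicles with 0.7% DMSO vehicle (high)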
# Active calls of the source: *; i = inactive; ? = inconclusive; . = no result given; + = active, no number. A selection: hits, their analogues and other compounds. The true share with any hit is near 1.4%.
SMILES,CASP6 VEID inh,Vif imaging,Myeloid diff 2,T cell HTS
COc1ccc(/C=N/NC(=O)CNC(=O)/C=C/c2ccccc2OC)cc1,.,1,+,160
CO[C@H]1CN(C)C(=O)c2ccc(NC(=O)Nc3cccc(Cl)c3)cc2OC[C@H](C)NC[C@@H]1C,-1,.,.,.
COc1ccc(C#Cc2ccc3c(c2)[C@H]2[C@H](CCN2Cc2ccncc2)[C@H](CO)N3)cc1,-1,.,.,.
COC(=O)c1c(C(=O)OC)c(-c2cccc(Cl)c2)n2c1CS(=O)(=O)C2,0,-8,+,93
O=C(Nc1cc(F)ccc1F)N[C@H]1CC[C@H](CCn2cc(C3CCCC3)nn2)O[C@H]1CO,1,.,.,.
Nc1cccn2c(-c3ccc(Cl)c(Cl)c3)cnc12,3,-3,+,206
COc1cccc(C#Cc2cnc3c(c2)C(=O)N([C@@H](C)CO)C[C@@H](C)[C@H](CN(C)C(=O)C2CC2)O3)c1,-1,.,.,.
COc1ccc(-c2cnc3c(NC(C)=O)cc(-c4ccsc4)cn23)cc1OC,.,1,+,.
O=C(CSc1cn(CCNC(=O)c2ccccc2F)c2ccccc12)NCC1CCCO1 (configuration not stated),-1,-6,i,338
CN(C)S(=O)(=O)NCC1CCCN(Cc2ccc(-c3ccccc3)cc2)C1 (configuration not stated),-2,-21,i,199
CC(=O)N[C@H]1CC[C@@H](CCNC(=O)C2CCCCC2)O[C@H]1CO,4,.,.,.
Cc1ccc(N(C(=O)CNC(=O)c2ccco2)C(C(=O)NCC2CCCO2)c2ccccc2)cc1C (configuration not stated),6,53*,i,230
C[C@@H]1CN([C@@H](C)CO)C(=O)Cc2cc(NS(=O)(=O)c3cn(C)cn3)ccc2O[C@@H]1CN(C)C(=O)Nc1cccc2ccccc12,3,.,.,.
COc1ccc(C#Cc2cnc3c(c2)C(=O)N([C@H](C)CO)C[C@H](C)[C@@H](CN(C)C(=O)CC2CC2)O3)cc1,0,.,.,.
Cc1c(S(=O)(=O)c2ccccn2)c(N)n(Cc2ccccc2Cl)c1C,-1,5,+,588
COc1ccc2c3c(n(C)c2c1)[C@@H](CO)N(Cc1ccc2c(c1)OCO2)CC31CCN(C(C)=O)CC1,-2,.,.,.
CC(=O)N(c1ccccc1)c1ccc([N+](=O)[O-])cc1[N+](=O)[O-],.,-18,+,303
O=C1C=CC2(O[C@H](c3ccccc3)[C@@H](c3ccccc3)O2)[C@H](Sc2ccccc2O)C1,7,26,+,.
CCC(=O)OCc1c(C(F)(F)F)nn(C)c1Sc1ccc(F)cc1,.,2,+,501
CCC(=O)N[C@@H]1CC[C@@H](CCn2cc(CN(C)C)nn2)O[C@H]1CO,-3,.,.,.
CCOCCOc1cc(NCc2ccccc2)c2ncn(C(C)C)c2c1,41*,-6,i,.
COc1cccc(NC(=O)N(C)C[C@@H]2Oc3ncc(C#Cc4ccncc4)cc3C(=O)N([C@H](C)CO)C[C@H]2C)c1,-2,.,.,.
CCOC(=O)c1cc(-c2ccc(/C=C3/C(=O)N(c4ccc(C(=O)O)cc4)N=C3C)o2)ccc1Cl,4,-3,+,235
Cc1cc(C)n2nc(-c3ccsc3-n3c(C)ccc3C)cc2n1,.,3,+,574
COc1ccc(S(=O)(=O)c2c(N)n(Cc3ccco3)c3nc4ccccc4nc23)cc1,.,-4,+,241
SMILES,CASP6 VEID inh,Vif imaging,Myeloid diff 2,T cell HTS
Cc1ccccc1C(=O)NCCCCc1ccccc1,.,-3,i,98
CC(C)Cn1c(N)c(C(=O)COC(=O)c2ccccc2C(=O)c2ccccc2)c(=O)n(C)c1=O,1,-21,i,225
CCC(CO)Oc1cc(NC(=O)c2ccc(N)cc2)c2ncn(C(C)C)c2c1 (configuration not stated),38*,4,i,377
Cc1noc(C)c1S(=O)(=O)N(C)C[C@H]1Oc2ccc(NS(=O)(=O)c3cn(C)cn3)cc2CC(=O)N([C@H](C)CO)C[C@@H]1C,-2,.,.,.
Cc1cc2c(SCC(=O)Nc3cccc(O)c3)ncnc2s1,34,-5,+,.
CN1OC[C@@H]2CN(C(=O)CCc3ccccc3)[C@H](c3cccc(-c4ccccc4)c3)C[C@@H]21,1,0,i,.
CS(=O)(=O)Nc1ccc(C2=NN(S(C)(=O)=O)C(c3ccc4nccnc4c3)C2)cc1 (configuration not stated),1,4,i,202
C[C@H](CO)N1C[C@H](C)[C@@H](CN(C)S(=O)(=O)c2cn(C)cn2)Oc2cc(C3=CCCCC3)ccc2S1(=O)=O,0,.,.,.
O=C(CSc1nnc(-c2ccncc2)o1)Oc1ccccc1,.,-4,i,302
Cc1cc(C)n(CCc2nc(-c3ccco3)cs2)n1,58*,-3,i,619
CC1CCCC(NC(=O)COC(=O)c2ccc([N+](=O)[O-])s2)C1C (configuration not stated),57*,-5,i,125
Cc1ccc(S(=O)(=O)c2ccc([N+](=O)[O-])o2)cc1,12,90*,?,.
C[C@H]1CN([C@@H](C)CO)C(=O)c2cccc(NS(=O)(=O)c3ccc(Cl)cc3)c2O[C@H]1CN(C)Cc1ccc(C(F)(F)F)cc1,1,.,.,.
CC=Cc1ccc2n(c1=O)C[C@H]1[C@H](CO)[C@@H](C(=O)NCc3ccccc3)N(CC)[C@@H]21 (mixture of isomers),2,.,.,.
Cc1cccc(N2NC(=O)/C(=C/c3ccc(-c4ccc(Cl)c(C(=O)O)c4)o3)C2=O)c1,52*,-3,i,.
COc1ccc(CN(C)C[C@H]2OCCCC[C@H](C)Oc3ccc(NC(=O)NC(C)C)cc3C(=O)N([C@H](C)CO)C[C@@H]2C)cc1,5,.,.,.
Oc1ccc(NCc2cccc(OCc3ccc(F)cc3)c2)cc1,38*,14,i,307
COc1cccc(N2CCN(C(=O)c3ccc(CS(=O)c4ccc(C)cc4)o3)CC2)c1 (configuration not stated),-1,56*,?,102
CCC1CN2CCc3cc(OC)c(OC)cc3C2CC1CC1c2cc(OC)c(OC)cc2CCN1C(=O)C(Cc1c[nH]c2ccccc12)NC(=O)OC(C)(C)C (configuration not stated),0,1,+,.
O=S(=O)(c1ccc(F)cc1)c1snnc1-c1ccccc1,43*,6,?,378
CC(NC(=O)CCC(=O)Nc1ccccc1O)c1ccccc1 (configuration not stated),0,1,i,i
O=C1C(Cl)=C(NCCN2CCOCC2)C(=O)c2ccccc21,70*,8,i,301
COc1ccc2c3c([nH]c2c1)[C@H](CO)N(C(=O)c1ccccn1)CC31CCN(C(=O)C2CCC2)CC1,3,.,.,.
COCCNc1nc2c(c(=O)n(C)c(=O)n2C)n1Cc1cccc(C)c1,.,-3,i,302
CCOc1ccc(S(=O)(=O)NCc2ccccn2)cc1NC(=O)c1ccccc1,-3,54*,.,212
C=C(C)C(=O)Nc1cccc(C2=NOC3(C2)C[C@@H](C(N)=O)N(C(=O)/C=C/C=C/C)C3)c1 (some centres not stated),51*,.,i,391
CCCCNC(=O)CCC(=O)Nc1ccc2nc(N3CCOCC3)cc(C)c2c1,.,-13,i,474
